Source: ChEMBL document CHEMBL4257590, “Semisynthesis of Platensimycin Derivatives with Antibiotic Activities in Mice via Suzuki-Miyaura Cross-Coupling Reactions” (J Med Chem, 2018)
≈ marks a conversion by molar mass, not a printed value.

Tests used:
Format in all cases: functional
[1] = system: Staphylococcus aureus; assay: Antibacterial activity against methicillin-resistant Staphylococcus aureus isolate 3 after 16 hrs by agar dilution method; conditions: isolate 3, 16 h
How it was run: (§1)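 Agar dilution in LB agar with compound (from methanol solutions) at final 0.5–64 μg/ml per plate. Strains grown 16 h at 37 °C, 250 rpm in LB broth, adjusted to OD600 0.25±0.05, diluted 10^4-fold; 2 μl spotted per plate, incubated 16 h at 37 °C. MIC = lowest concentration with no visible colonies; at least two independent experiments. Linezolid and PTM as controls.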

[2] = system: Staphylococcus aureus; assay: Antibacterial activity against methicillin-sensitive Staphylococcus aureus isolate 2 after 16 hrs by agar dilution method; conditions: isolate 2, 16 h; how it was run: as §1
[3] = system: Staphylococcus aureus; assay: Antibacterial activity against Staphylococcus aureus ATCC 29213 after 16 hrs by agar dilution method; conditions: ATCC 29213, 16 h; how it was run: as §1
[4] = system: Staphylococcus aureus; assay: Antibacterial activity against methicillin-resistant Staphylococcus aureus isolate 4 after 16 hrs by agar dilution method; conditions: isolate 4, 16 h; how it was run: as §1
[5] = system: Staphylococcus aureus; assay: Antibacterial activity against methicillin-sensitive Staphylococcus aureus isolate 1 after 16 hrs by agar dilution method; conditions: isolate 1, 16 h; how it was run: as §1
[6] = system: Staphylococcus aureus; assay: Antibacterial activity against methicillin-resistant Staphylococcus aureus isolate 5 after 16 hrs by agar dilution method; conditions: isolate 5, 16 h; how it was run: as §1
[7] = system: Staphylococcus aureus; assay: Antibacterial activity against methicillin-resistant Staphylococcus aureus isolate 6 after 16 hrs by agar dilution method; conditions: isolate 6, 16 h; how it was run: as §1

| Compound | MIC [1] | MIC [2] | MIC [3] | MIC [4] | MIC [5] | MIC [6] | MIC [7] |
| --- | --- | --- | --- | --- | --- | --- | --- |
| C[C@]12C[C@@]34C=C(c5ccccc5)C(=O)[C@@](C)(CCC(=O)Nc5c(O)ccc(C(=O)O)c5O)[C@@H]3[C@H](C[C@H]1C4)O2 | 16 µg/mL (≈ 30.9 µM) | 16 µg/mL (≈ 30.9 µM) | 16 µg/mL (≈ 30.9 µM) | 16 µg/mL (≈ 30.9 µM) | 16 µg/mL (≈ 30.9 µM) | 16 µg/mL (≈ 30.9 µM) | 16 µg/mL (≈ 30.9 µM) |
| COc1ccccc1C1=C[C@]23C[C@@H]4C[C@H](O[C@@]4(C)C2)[C@H]3[C@](C)(CCC(=O)Nc2c(O)ccc(C(=O)O)c2O)C1=O | 16 µg/mL (≈ 29.2 µM) | 16 µg/mL (≈ 29.2 µM) | 8 µg/mL (≈ 14.6 µM) | 16 µg/mL (≈ 29.2 µM) | 8 µg/mL (≈ 14.6 µM) | 16 µg/mL (≈ 29.2 µM) | 16 µg/mL (≈ 29.2 µM) |
| CCCCCc1ccc(C2=C[C@]34C[C@@H]5C[C@H](O[C@@]5(C)C3)[C@H]4[C@](C)(CCC(=O)Nc3c(O)ccc(C(=O)O)c3O)C2=O)cc1 | 4 µg/mL (≈ 6.81 µM) | 4 µg/mL (≈ 6.81 µM) | 4 µg/mL (≈ 6.81 µM) | 4 µg/mL (≈ 6.81 µM) | 4 µg/mL (≈ 6.81 µM) | 4 µg/mL (≈ 6.81 µM) | 4 µg/mL (≈ 6.81 µM) |
| Cc1ccc(C2=C[C@]34C[C@@H]5C[C@H](O[C@@]5(C)C3)[C@H]4[C@](C)(CCC(=O)Nc3c(O)ccc(C(=O)O)c3O)C2=O)cc1 | 8 µg/mL (≈ 15 µM) | 8 µg/mL (≈ 15 µM) | 8 µg/mL (≈ 15 µM) | 16 µg/mL (≈ 30.1 µM) | 8 µg/mL (≈ 15 µM) | 16 µg/mL (≈ 30.1 µM) | 16 µg/mL (≈ 30.1 µM) |
| CC(=O)NC[C@H]1CN(c2ccc(N3CCOCC3)c(F)c2)C(=O)O1 [LINEZOLID] | 1 µg/mL (≈ 2.96 µM) | 1 µg/mL (≈ 2.96 µM) | 1 µg/mL (≈ 2.96 µM) | 1 µg/mL (≈ 2.96 µM) | 1 µg/mL (≈ 2.96 µM) | 1 µg/mL (≈ 2.96 µM) | 1 µg/mL (≈ 2.96 µM) |
| C[C@]12C[C@@]34C=C(c5ccc(C=O)cc5)C(=O)[C@@](C)(CCC(=O)Nc5c(O)ccc(C(=O)O)c5O)[C@@H]3[C@H](C[C@H]1C4)O2 | 32 µg/mL (≈ 58.7 µM) | 16 µg/mL (≈ 29.3 µM) | 32 µg/mL (≈ 58.7 µM) | 32 µg/mL (≈ 58.7 µM) | 16 µg/mL (≈ 29.3 µM) | 32 µg/mL (≈ 58.7 µM) | 32 µg/mL (≈ 58.7 µM) |
| Cc1ccccc1C1=C[C@]23C[C@@H]4C[C@H](O[C@@]4(C)C2)[C@H]3[C@](C)(CCC(=O)Nc2c(O)ccc(C(=O)O)c2O)C1=O | 16 µg/mL (≈ 30.1 µM) | 16 µg/mL (≈ 30.1 µM) | 8 µg/mL (≈ 15 µM) | 16 µg/mL (≈ 30.1 µM) | 8 µg/mL (≈ 15 µM) | 16 µg/mL (≈ 30.1 µM) | 16 µg/mL (≈ 30.1 µM) |
| Cc1cccc(C2=C[C@]34C[C@@H]5C[C@H](O[C@@]5(C)C3)[C@H]4[C@](C)(CCC(=O)Nc3c(O)ccc(C(=O)O)c3O)C2=O)c1 | 8 µg/mL (≈ 15 µM) | 4 µg/mL (≈ 7.52 µM) | 8 µg/mL (≈ 15 µM) | 8 µg/mL (≈ 15 µM) | 4 µg/mL (≈ 7.52 µM) | 8 µg/mL (≈ 15 µM) | 8 µg/mL (≈ 15 µM) |
| C[C@]12C[C@@]34C=C(c5ccc6ccccc6c5)C(=O)[C@@](C)(CCC(=O)Nc5c(O)ccc(C(=O)O)c5O)[C@@H]3[C@H](C[C@H]1C4)O2 | 8 µg/mL (≈ 14.1 µM) | 8 µg/mL (≈ 14.1 µM) | 8 µg/mL (≈ 14.1 µM) | 8 µg/mL (≈ 14.1 µM) | 8 µg/mL (≈ 14.1 µM) | 8 µg/mL (≈ 14.1 µM) | 8 µg/mL (≈ 14.1 µM) |
| C[C@]12C[C@@]34C=C(c5ccc(Br)cc5)C(=O)[C@@](C)(CCC(=O)Nc5c(O)ccc(C(=O)O)c5O)[C@@H]3[C@H](C[C@H]1C4)O2 | 4 µg/mL (≈ 6.71 µM) | 4 µg/mL (≈ 6.71 µM) | 2 µg/mL (≈ 3.35 µM) | 4 µg/mL (≈ 6.71 µM) | 2 µg/mL (≈ 3.35 µM) | 2 µg/mL (≈ 3.35 µM) | 2 µg/mL (≈ 3.35 µM) |
| C[C@]12C[C@@]34C=C(c5ccccc5-c5ccccc5)C(=O)[C@@](C)(CCC(=O)Nc5c(O)ccc(C(=O)O)c5O)[C@@H]3[C@H](C[C@H]1C4)O2 | 8 µg/mL (≈ 13.5 µM) | 8 µg/mL (≈ 13.5 µM) | 4 µg/mL (≈ 6.74 µM) | 8 µg/mL (≈ 13.5 µM) | 8 µg/mL (≈ 13.5 µM) | 8 µg/mL (≈ 13.5 µM) | 8 µg/mL (≈ 13.5 µM) |
| C[C@]12C[C@@]34C=C(c5cc(Cl)cc(Cl)c5)C(=O)[C@@](C)(CCC(=O)Nc5c(O)ccc(C(=O)O)c5O)[C@@H]3[C@H](C[C@H]1C4)O2 | 8 µg/mL (≈ 13.6 µM) | 8 µg/mL (≈ 13.6 µM) | 8 µg/mL (≈ 13.6 µM) | 8 µg/mL (≈ 13.6 µM) | 8 µg/mL (≈ 13.6 µM) | 8 µg/mL (≈ 13.6 µM) | 8 µg/mL (≈ 13.6 µM) |
| C[C@]12C[C@@]34C=C(c5cccc(OC(F)(F)F)c5)C(=O)[C@@](C)(CCC(=O)Nc5c(O)ccc(C(=O)O)c5O)[C@@H]3[C@H](C[C@H]1C4)O2 | 8 µg/mL (≈ 13.3 µM) | 8 µg/mL (≈ 13.3 µM) | 8 µg/mL (≈ 13.3 µM) | 8 µg/mL (≈ 13.3 µM) | 8 µg/mL (≈ 13.3 µM) | 8 µg/mL (≈ 13.3 µM) | 8 µg/mL (≈ 13.3 µM) |
| C[C@]12C[C@@]34C=C(c5cccc(O)c5)C(=O)[C@@](C)(CCC(=O)Nc5c(O)ccc(C(=O)O)c5O)[C@@H]3[C@H](C[C@H]1C4)O2 | 32 µg/mL (≈ 60 µM) | 32 µg/mL (≈ 60 µM) | 32 µg/mL (≈ 60 µM) | 32 µg/mL (≈ 60 µM) | 32 µg/mL (≈ 60 µM) | 32 µg/mL (≈ 60 µM) | 32 µg/mL (≈ 60 µM) |
| Cc1cc(C)cc(C2=C[C@]34C[C@@H]5C[C@H](O[C@@]5(C)C3)[C@H]4[C@](C)(CCC(=O)Nc3c(O)ccc(C(=O)O)c3O)C2=O)c1 | 4 µg/mL (≈ 7.33 µM) | 4 µg/mL (≈ 7.33 µM) | 4 µg/mL (≈ 7.33 µM) | 4 µg/mL (≈ 7.33 µM) | 4 µg/mL (≈ 7.33 µM) | 4 µg/mL (≈ 7.33 µM) | 4 µg/mL (≈ 7.33 µM) |
| C[C@]12C[C@@]34C=C(c5cc6ccccc6c6ccccc56)C(=O)[C@@](C)(CCC(=O)Nc5c(O)ccc(C(=O)O)c5O)[C@@H]3[C@H](C[C@H]1C4)O2 | 4 µg/mL (≈ 6.48 µM) | 2 µg/mL (≈ 3.24 µM) | 2 µg/mL (≈ 3.24 µM) | 2 µg/mL (≈ 3.24 µM) | 2 µg/mL (≈ 3.24 µM) | 4 µg/mL (≈ 6.48 µM) | 2 µg/mL (≈ 3.24 µM) |
| C[C@]12C[C@@]34C=C(c5ccc(-c6ccccc6)cc5)C(=O)[C@@](C)(CCC(=O)Nc5c(O)ccc(C(=O)O)c5O)[C@@H]3[C@H](C[C@H]1C4)O2 | 8 µg/mL (≈ 13.5 µM) | 8 µg/mL (≈ 13.5 µM) | 4 µg/mL (≈ 6.74 µM) | 8 µg/mL (≈ 13.5 µM) | 8 µg/mL (≈ 13.5 µM) | 8 µg/mL (≈ 13.5 µM) | 8 µg/mL (≈ 13.5 µM) |
| C[C@]12C[C@@]34C=C(c5cccc(C(F)(F)F)c5)C(=O)[C@@](C)(CCC(=O)Nc5c(O)ccc(C(=O)O)c5O)[C@@H]3[C@H](C[C@H]1C4)O2 | 8 µg/mL (≈ 13.7 µM) | 8 µg/mL (≈ 13.7 µM) | 4 µg/mL (≈ 6.83 µM) | 8 µg/mL (≈ 13.7 µM) | 4 µg/mL (≈ 6.83 µM) | 8 µg/mL (≈ 13.7 µM) | 8 µg/mL (≈ 13.7 µM) |
| C[C@]12C[C@@]34C=C(c5cccc(-c6ccccc6)c5)C(=O)[C@@](C)(CCC(=O)Nc5c(O)ccc(C(=O)O)c5O)[C@@H]3[C@H](C[C@H]1C4)O2 | 8 µg/mL (≈ 13.5 µM) | 8 µg/mL (≈ 13.5 µM) | 8 µg/mL (≈ 13.5 µM) | 8 µg/mL (≈ 13.5 µM) | 8 µg/mL (≈ 13.5 µM) | 8 µg/mL (≈ 13.5 µM) | 8 µg/mL (≈ 13.5 µM) |
